Active and inactive are the calls of the source. The calls are words filed in the database; no cut-off is given here.

The target of data set [1] is T1, Metabotropic glutamate receptor 4 (Homo sapiens, UniProt Q14833). Briefly: Activity at human mGluR4 receptor expressed in CHO cells assessed as effect on calcium mobilization relative to glutamate. The class given is functional, cell-based. For orientation: Calcium flux is commonly read through the fluorescence of an indicator in the cells.
The nature of data set [2]: AUC in Sprague-Dawley rat brain at 10 mg/kg, ip. The class given is ADME, organism-based. Also noted: dose 10 mg/kg, route intraperitoneal. The gist of the method:
(§1)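 Rats dosed intraperitoneally at 10mg/kg with the hydrochloride salt, given as an aqueous microsuspension containing 10% tween 80. Compound levels in brain and plasma were measured at 0.5, 1 and 8 h after administration.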

The nature of data set [3]: Metabolic stability in rat liver microsomes after 1 hr. The class given is ADME, Microsome. As to conditions: read-out: Stability. (Microsomes from liver hold many membrane-bound enzymes, among them those of drug oxidation.)
The target in data set [4] is Metabotropic glutamate receptor 1 (Homo sapiens) (UniProt Q13255). Briefly: Activity at human mGluR1.
Sequence of Metabotropic glutamate receptor 1 (Homo sapiens) (Q13255 19-1194 limits assumed): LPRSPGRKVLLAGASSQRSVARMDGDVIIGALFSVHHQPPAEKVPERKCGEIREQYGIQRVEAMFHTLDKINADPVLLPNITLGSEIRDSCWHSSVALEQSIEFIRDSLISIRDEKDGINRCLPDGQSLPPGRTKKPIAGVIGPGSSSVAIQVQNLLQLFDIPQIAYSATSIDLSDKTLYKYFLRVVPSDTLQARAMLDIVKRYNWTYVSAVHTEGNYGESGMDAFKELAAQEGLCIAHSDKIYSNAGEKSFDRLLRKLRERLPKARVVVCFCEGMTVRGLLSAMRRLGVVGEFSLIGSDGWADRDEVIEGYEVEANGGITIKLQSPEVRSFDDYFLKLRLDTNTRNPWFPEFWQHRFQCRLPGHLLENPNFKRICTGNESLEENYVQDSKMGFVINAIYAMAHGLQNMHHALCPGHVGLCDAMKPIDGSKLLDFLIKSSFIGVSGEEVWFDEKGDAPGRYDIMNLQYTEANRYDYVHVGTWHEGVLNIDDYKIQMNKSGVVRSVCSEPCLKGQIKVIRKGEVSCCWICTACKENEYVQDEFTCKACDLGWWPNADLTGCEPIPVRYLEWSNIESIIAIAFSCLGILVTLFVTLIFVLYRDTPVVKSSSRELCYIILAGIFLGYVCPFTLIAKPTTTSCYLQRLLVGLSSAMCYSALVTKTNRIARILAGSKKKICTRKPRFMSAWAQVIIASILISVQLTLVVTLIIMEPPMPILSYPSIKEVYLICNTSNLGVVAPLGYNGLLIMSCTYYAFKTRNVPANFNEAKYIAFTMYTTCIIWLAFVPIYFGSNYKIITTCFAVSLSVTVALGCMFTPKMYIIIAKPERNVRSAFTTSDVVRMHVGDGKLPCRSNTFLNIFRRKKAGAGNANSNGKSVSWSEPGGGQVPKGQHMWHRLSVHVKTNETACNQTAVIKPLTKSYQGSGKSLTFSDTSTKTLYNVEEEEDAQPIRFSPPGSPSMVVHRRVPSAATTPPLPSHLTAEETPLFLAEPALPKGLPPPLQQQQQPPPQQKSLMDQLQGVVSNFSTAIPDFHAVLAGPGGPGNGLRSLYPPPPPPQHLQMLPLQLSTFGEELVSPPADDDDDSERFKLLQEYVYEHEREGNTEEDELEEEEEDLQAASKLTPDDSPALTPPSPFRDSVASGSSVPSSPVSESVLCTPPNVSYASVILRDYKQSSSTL
Data set [5] is described as follows: Cmax in Sprague-Dawley rat brain at 10 mg/kg, ip. On the set-up: dose 10 mg/kg, route intraperitoneal. The class given is ADME, organism-based. The gist of the method: as §1
Data set [6] concerns Plasma. Briefly: Cmax in Sprague-Dawley rat plasma at 10 mg/kg, ip. Also noted: dose 10 mg/kg, route intraperitoneal. As to conditions: in vivo. The data set is classed as ADME, organism-based.
Data set [7] has as its target Metabotropic glutamate receptor 4 (Rattus norvegicus) (UniProt P31423). Description: Activity at rat mGluR4 receptor expressed in HEK293 cells assessed as effect on thallium flux relative to glutamate. The class given is cell-based.
Data set [8] addresses Metabotropic glutamate receptor 7 (Homo sapiens) (UniProt Q14831). Description: Activity at human mGluR7.
Data set [9] concerns Plasma. Briefly: AUC in Sprague-Dawley rat plasma at 10 mg/kg, ip. As to conditions: in vivo. The class given is ADME, organism-based. Also noted: dose 10 mg/kg, route intraperitoneal.
Data set [10] in a line: Metabolic stability in human liver microsomes after 1 hr. The class given is ADME, Microsome. As to conditions: read-out: Stability.
For data set [11], the target named is Metabotropic glutamate receptor 3 (Homo sapiens) (UniProt Q14832). Briefly: Activity at human mGluR3.
Sequence of Metabotropic glutamate receptor 3 (Homo sapiens) (Q14832 23-879 limits assumed): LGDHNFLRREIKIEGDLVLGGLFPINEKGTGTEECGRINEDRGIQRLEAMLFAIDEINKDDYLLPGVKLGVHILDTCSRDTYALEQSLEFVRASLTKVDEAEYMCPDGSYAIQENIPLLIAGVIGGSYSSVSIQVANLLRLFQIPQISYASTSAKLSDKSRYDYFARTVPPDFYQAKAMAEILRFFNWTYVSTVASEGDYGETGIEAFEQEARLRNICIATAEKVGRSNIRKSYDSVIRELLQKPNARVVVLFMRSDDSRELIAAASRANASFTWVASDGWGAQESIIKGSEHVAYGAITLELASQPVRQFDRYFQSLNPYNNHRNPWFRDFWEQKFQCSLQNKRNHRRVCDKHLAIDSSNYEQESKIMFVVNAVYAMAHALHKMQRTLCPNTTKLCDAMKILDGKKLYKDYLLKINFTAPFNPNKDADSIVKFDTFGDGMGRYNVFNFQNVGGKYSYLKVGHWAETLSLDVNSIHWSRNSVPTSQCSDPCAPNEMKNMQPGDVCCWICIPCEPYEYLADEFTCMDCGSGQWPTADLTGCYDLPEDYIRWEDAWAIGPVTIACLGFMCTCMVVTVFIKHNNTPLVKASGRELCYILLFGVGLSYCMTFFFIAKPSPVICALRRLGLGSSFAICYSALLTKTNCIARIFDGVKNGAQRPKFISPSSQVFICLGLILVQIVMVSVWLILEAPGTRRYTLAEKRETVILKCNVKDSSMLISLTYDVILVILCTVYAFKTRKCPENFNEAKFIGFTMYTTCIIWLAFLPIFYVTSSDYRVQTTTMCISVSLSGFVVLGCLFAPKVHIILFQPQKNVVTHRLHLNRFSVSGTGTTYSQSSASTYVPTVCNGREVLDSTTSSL
A short description of data set [12]: Apparent oral clearance in Sprague-Dawley rat at 10 mg/kg, ip. The class given is ADME, organism-based. On the set-up: dose 10 mg/kg. As to conditions: in vivo. Put shortly:
as §1

Data set [13] relates to Plasma. Description: Fraction unbound in human plasma by at […]. The class given is ADME, cell-free.
The target of data set [14] is Metabotropic glutamate receptor 5 (Homo sapiens) (UniProt P41594). Description: Activity at human mGluR5.
Sequence of Metabotropic glutamate receptor 5 (Homo sapiens) (P41594 21-1212 limits assumed): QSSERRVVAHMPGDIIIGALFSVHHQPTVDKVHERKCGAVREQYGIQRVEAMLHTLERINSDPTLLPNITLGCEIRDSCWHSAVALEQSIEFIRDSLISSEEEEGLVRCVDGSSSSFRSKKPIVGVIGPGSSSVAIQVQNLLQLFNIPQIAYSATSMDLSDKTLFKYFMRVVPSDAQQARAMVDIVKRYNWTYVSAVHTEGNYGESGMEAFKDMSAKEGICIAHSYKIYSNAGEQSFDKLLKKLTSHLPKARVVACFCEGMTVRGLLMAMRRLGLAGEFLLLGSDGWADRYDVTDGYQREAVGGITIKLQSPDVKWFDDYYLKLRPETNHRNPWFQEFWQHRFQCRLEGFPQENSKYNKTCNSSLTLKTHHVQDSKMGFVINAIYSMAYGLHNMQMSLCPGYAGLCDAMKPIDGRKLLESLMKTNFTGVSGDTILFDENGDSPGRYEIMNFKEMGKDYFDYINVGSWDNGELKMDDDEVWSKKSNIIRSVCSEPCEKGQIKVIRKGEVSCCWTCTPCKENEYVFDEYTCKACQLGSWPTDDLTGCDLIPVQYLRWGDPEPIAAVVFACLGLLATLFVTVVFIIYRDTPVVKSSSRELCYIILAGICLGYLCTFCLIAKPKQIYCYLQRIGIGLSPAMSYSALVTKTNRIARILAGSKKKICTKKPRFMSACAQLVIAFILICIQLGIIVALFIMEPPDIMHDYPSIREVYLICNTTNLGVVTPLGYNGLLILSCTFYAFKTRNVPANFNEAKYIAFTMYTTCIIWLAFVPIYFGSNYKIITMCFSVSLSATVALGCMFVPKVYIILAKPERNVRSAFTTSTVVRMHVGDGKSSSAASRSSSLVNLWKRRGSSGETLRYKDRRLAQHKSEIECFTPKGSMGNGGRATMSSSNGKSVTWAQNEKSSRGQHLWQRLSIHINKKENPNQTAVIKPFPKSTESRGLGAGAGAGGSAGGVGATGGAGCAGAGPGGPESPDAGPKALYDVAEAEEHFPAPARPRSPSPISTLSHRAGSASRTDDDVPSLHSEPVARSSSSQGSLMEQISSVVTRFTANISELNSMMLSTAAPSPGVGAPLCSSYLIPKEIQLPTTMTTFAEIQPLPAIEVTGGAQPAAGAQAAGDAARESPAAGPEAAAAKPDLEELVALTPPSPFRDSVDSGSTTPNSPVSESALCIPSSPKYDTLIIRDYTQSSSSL
For data set [15], the target named is Metabotropic glutamate receptor 2 (Homo sapiens) (UniProt Q14416). Briefly: Activity at human mGluR2.
Sequence of Metabotropic glutamate receptor 2 (Homo sapiens) (Q14416 19-872 limits assumed): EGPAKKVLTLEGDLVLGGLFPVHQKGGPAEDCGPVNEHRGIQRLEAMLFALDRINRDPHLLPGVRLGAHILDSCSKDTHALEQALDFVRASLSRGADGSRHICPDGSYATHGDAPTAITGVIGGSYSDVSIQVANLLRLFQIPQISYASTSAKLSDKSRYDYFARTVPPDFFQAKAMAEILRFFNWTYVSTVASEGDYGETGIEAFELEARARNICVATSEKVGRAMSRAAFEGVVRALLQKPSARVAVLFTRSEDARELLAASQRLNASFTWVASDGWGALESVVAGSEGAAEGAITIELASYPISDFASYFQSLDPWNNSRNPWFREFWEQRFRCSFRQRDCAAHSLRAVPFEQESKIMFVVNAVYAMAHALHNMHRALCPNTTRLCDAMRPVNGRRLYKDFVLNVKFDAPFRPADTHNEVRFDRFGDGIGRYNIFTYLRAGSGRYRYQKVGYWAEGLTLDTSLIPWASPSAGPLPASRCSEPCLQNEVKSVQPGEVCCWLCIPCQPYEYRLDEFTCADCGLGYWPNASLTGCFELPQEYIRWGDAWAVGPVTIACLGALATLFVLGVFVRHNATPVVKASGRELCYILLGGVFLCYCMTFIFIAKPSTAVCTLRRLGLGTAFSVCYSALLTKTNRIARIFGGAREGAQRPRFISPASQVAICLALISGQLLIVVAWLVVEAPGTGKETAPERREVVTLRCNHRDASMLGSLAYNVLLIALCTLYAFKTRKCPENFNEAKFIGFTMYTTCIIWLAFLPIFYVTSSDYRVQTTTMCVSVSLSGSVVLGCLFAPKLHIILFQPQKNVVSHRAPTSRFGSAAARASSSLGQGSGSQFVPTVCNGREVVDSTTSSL
Data set [16] has as its system Plasma. Description: Fraction unbound in rat plasma by at […]. The data set is classed as ADME, cell-free.
The test system of data set [17] is Brain. Briefly: Half life in Sprague-Dawley rat brain at 10 mg/kg, ip. The class given is ADME, organism-based. As to conditions: in vivo. On the set-up: dose 10 mg/kg, route intraperitoneal. Put shortly:
as §1

For data set [18], the system named is Plasma. Briefly: Half life in Sprague-Dawley rat plasma at 10 mg/kg, ip. The class given is ADME, organism-based. Also noted: dose 10 mg/kg, route intraperitoneal. As to conditions: in vivo. The gist of the method:
as §1

The target of data set [19] is T1, Metabotropic glutamate receptor 4. Description: Activity at human mGluR4 receptor expressed in CHO cells assessed as effect on calcium mobilization. The data set is classed as functional, cell-based.
In data set [20] the target is Metabotropic glutamate receptor 4 (Rattus norvegicus, UniProt P31423). Briefly: Activity at rat mGluR4 receptor expressed in HEK293 cells assessed as effect on thallium flux.
Data set [21] deals with T1, Metabotropic glutamate receptor 4. Description: Activity at human mGluR4 expressed in CHO cells coexpressing Gqi5 protein assessed as fold shifting of glutamate-induced response to left at 30 uM. The class given is cell-based.
Data set [22] deals with Metabotropic glutamate receptor 4 (Rattus norvegicus) (UniProt P31423). Briefly: Activity at rat mGluR4 expressed in HEK293 cells coexpressing Gqi5 protein assessed as fold shifting of glutamate-induced response to left at 30 uM. The data set is classed as cell-based.
For data set [23], the target named is Metabotropic glutamate receptor 8 (Homo sapiens) (UniProt O00222). Description: Activity at human mGluR8 assessed as fold shifting of glutamate-induced response to left.

T1 sequence (Q14833 whole entry): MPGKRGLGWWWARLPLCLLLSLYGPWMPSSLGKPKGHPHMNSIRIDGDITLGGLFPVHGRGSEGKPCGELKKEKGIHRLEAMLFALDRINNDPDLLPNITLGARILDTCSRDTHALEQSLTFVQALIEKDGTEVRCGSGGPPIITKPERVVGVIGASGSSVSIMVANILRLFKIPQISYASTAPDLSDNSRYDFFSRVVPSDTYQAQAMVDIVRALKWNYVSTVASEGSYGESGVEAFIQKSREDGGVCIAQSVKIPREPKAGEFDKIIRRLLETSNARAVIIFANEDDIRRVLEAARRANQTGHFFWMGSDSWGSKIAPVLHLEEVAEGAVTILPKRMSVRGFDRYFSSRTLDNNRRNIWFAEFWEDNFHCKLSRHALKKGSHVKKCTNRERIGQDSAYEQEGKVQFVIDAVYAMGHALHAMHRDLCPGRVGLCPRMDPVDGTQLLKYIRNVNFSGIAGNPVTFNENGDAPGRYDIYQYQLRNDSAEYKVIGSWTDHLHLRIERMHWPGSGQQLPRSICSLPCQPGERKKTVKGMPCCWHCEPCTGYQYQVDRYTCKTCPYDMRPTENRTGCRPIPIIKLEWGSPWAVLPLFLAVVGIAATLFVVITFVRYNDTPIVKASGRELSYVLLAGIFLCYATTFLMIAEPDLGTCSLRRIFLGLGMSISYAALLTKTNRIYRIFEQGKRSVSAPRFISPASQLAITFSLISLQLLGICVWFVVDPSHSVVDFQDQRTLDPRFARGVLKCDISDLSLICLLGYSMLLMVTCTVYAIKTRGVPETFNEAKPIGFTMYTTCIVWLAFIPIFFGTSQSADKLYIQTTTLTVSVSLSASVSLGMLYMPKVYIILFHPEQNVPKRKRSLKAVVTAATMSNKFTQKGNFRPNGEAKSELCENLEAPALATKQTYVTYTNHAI

A word on the Emax: it is the greatest response seen or fitted, relative to the assay's reference. For orientation: AUC means the area under the concentration-time curve, a measure of exposure. Read a low AUC as less exposure. The term Cmax denotes the highest concentration seen after dosing. What is called CL/F is clearance divided by bioavailability, as obtained after extravascular dosing. With `O=C(Nc1cccc(OC(F)F)c1)c1ccccn1`, the results for the Emax in [1] and in [7] were 235% and 113%, respectively. Further, the values for the AUC in data set [2] and in [9] were 976 ng·h/mL and 99 ng·h/mL, respectively. The remaining at 1 h is 1.4% in [3] and 2.4% in data set [10]. Also, the outcome in data set [4], in data set [8], in data set [11] and in data set [15] was inactive. Moreover, the Cmax in [5] stood at 1680 ng/mL; in data set [6] it was 188 ng/mL. For the same compound, in data set [12], the CL/F was 1420 mL/min/kg. The Fu in [13] was determined as 4%; in [16], 5.8%. Moreover, the Activity in data set [14] was more than 10 µM. For the same compound, the figures for the t1/2 in [17] and in data set [18] were 23.4 min and 15.6 min, respectively.

In general, EC50 refers to the concentration that produces a half-maximal response. In the case of `COc1nc(NC(=O)c2ccccn2)ccc1Cl`, the Emax in data set [1] stood at 95%. The EC50 in data set [19] was more than 5000 nM.

On to `O=C(Nc1ccc2c(c1)OCO2)c1ccccn1`, for which the Emax in data set [1] was determined as 90%; in [7], 50%. Besides, the EC50 in data set [19] is more than 10000 nM; in data set [20], 500 nM.

Consider `COc1ccc(NC(=O)c2ccccn2)cc1Cl`, for which the values for the Emax in data set [1] and in data set [7] were 161% and 108%, respectively. The fold change (FC) is 7.2 in data set [21] and 12 in data set [22]. In addition, the results for the EC50 in [19] and in data set [20] were 1100 nM and 740 nM, respectively.

Consider `O=C(Nc1cccc(C(F)(F)F)c1)c1ccccn1`, for which the values for the Emax in data set [1] and in data set [7] were 150% and 81%, respectively. Also, the remaining at 1 h in [3] is 19%; in data set [10], 26%. For the same compound, the Fu is reported as 1.3% in [13] and 2.9% in data set [16].

Regarding `O=C(Nc1cccc(OC(F)(F)F)c1)c1ccccn1`, the results for the Emax in data set [1] and in data set [7] were 132% and 75%, respectively. The remaining at 1 h came to 20% in [3] and 22% in [10]. The Fu in data set [13] is given as 0.8%; in data set [16], 1.6%.

`O=C(Nc1ccc(Cl)c(Cl)c1)c1ccco1`: the Emax in data set [1] was 135%. Further, the EC50 in data set [19] was more than 5000 nM.

As for `Cn1cccc1C(=O)Nc1ccc(Cl)c(Cl)c1`, the EC50 in data set [19] is more than 10000 nM.

For `COc1cc(NC(=O)c2ccccn2)ccc1F`, the Emax turned out to be 207% in data set [1] and 107% in [7]. The remaining at 1 h in data set [3] amounted to 6.3%; in data set [10], 3%. The outcome in data set [4], in data set [8], in data set [11], in data set [23], in data set [14] and in data set [15] was inactive. The fold change (FC) in [21] came to 17.5; in [22], 26.7. For the same compound, the Fu in [13] amounted to 5.1%; in data set [16], 6.5%. Also, the results for the 50% effective concentration (EC50) in data set [19] and in [20] were 780 nM and 370 nM, respectively.

Turning to `N#Cc1ccc(NC(=O)c2ccccn2)cc1C(F)(F)F`, the EC50 in data set [19] and in data set [20] was more than 10000 nM each time.

For `O=C(Nc1cccc(C(F)(F)F)n1)c1ccccn1`, the EC50 in data set [19] and in data set [20] was more than 10000 nM in each case.

Take `O=C(Nc1ccc(Cl)c(C(F)(F)F)c1)c1ccccn1`: the results for the Emax in [1] and in [7] were 47% and 41%, respectively. Also, the figures for the fold change (FC) in data set [21] and in [22] were 1.8 and 2.1, respectively. Besides, the EC50 in [19] was 2100 nM; in data set [20] it was 1700 nM.

Consider `O=C(Nc1ccc(Cl)c(Cl)c1)c1cnccn1`, for which the EC50 in [19] was more than 10000 nM.

Consider `COc1ccc(NC(=O)c2ccccn2)cc1OC`, for which the Emax in data set [1] was 164%; in data set [7] it was 102%. Further, the EC50 was more than 5000 nM in data set [19] and 2400 nM in data set [20].

In the case of `COc1cc(NC(=O)c2ccccn2)ccc1C`, the results for the Emax in data set [1] and in data set [7] were 178% and 121%, respectively. Also, the fold change (FC) in [21] came out at 16.8; in data set [22], 35.3. For the same compound, the EC50 was 560 nM in [19] and 210 nM in [20].

For the compound `O=C(Nc1ccc(Cl)c(Cl)c1)c1ccccc1`, in [19], the EC50 was more than 10000 nM.

For the compound `COc1cc(NC(=O)c2ccccn2)ccc1Cl`, the Emax in data set [1] worked out at 182%; in data set [7] it was 109%. The AUC in data set [2] worked out at 705 ng·h/mL; in data set [9] it was 173 ng·h/mL. Moreover, the remaining at 1 h came out at 1.8% in data set [3] and 5.3% in data set [10]. In addition, the result in [4], in data set [8], in data set [11] and in [15] was inactive. Besides, the Cmax was 1580 ng/mL in data set [5] and 154 ng/mL in data set [6]. For the same compound, the fold change (FC) came to 28.1 in data set [21], 35.3 in data set [22] and 2.7 in data set [23]. For the same compound, in [12], the CL/F is 894 mL/min/kg. Further, the Fu in [13] was 2.2%; in data set [16], 2.4%. Moreover, the Activity in [14] is 5.1 µM. In addition, the t1/2 in [17] came out at 9 min; in data set [18], 114 min.

Turning to `O=C(Nc1ccc(Cl)c(Cl)c1)c1ccccn1`, the Emax in data set [1] was 80%. Also, in data set [19], the EC50 was found to be 1400 nM.

For the compound `O=C(Nc1ccc(Cl)c(Cl)c1)c1ccc(Br)o1`, the Emax in [1] came to 62%. Also, the EC50 in [19] stood at 4100 nM.

In the case of `O=C(Nc1ccccc1)[C@]12C[C@H]1/C(=N\O)c1ccccc1O2`, the Emax in data set [1] is 251%; in data set [7], 88%. Besides, the fold change (FC) in [22] came out at 8.8. Besides, the EC50 in data set [20] was determined as 2030 nM.

Consider `O=C(Nc1ccc(Cl)c(Cl)c1)c1cc2ccccc2o1`, for which the EC50 in data set [19] is more than 10000 nM.

For the compound `O=C(Nc1cccc(Cl)c1)c1ccccn1`, the Emax in data set [1] turned out to be 227%; in [7], 124%. The fold change (FC) is 18.1 in data set [21] and 31.4 in [22]. The EC50 is 1100 nM in data set [19] and 290 nM in data set [20].

On to `O=C(Nc1cccc(Cl)c1)c1ccco1`, for which the fold change (FC) in [21] is 5. In addition, the EC50 in data set [19] is more than 5000 nM.

Regarding `O=C(Nc1ccc(Cl)c(Cl)c1)C1CCCCC1`, the 50% effective concentration (EC50) in data set [19] was more than 10000 nM.

Regarding `O=C(Nc1ccc(F)c(C(F)(F)F)c1)c1ccccn1`, the Emax in [1] amounted to 54%; in data set [7], 42%. In addition, the figures for the fold change (FC) in data set [21] and in [22] were 2.1 and 2.7, respectively. For the same compound, the values for the EC50 in [19] and in data set [20] were 1500 nM and 1000 nM, respectively.

Take `O=C(Nc1ccc(Cl)c(Cl)c1)c1ccncn1`: in data set [1], the Emax worked out at 83%. For the same compound, the EC50 in [19] turned out to be 2800 nM.

Take `O=C(Nc1ccc(Cl)c(Cl)c1)c1ccc(-c2ccccc2)o1`: in data set [19], the EC50 was more than 10000 nM.

On to `COc1cc(NC(=O)c2ccccn2)ncn1`, for which the EC50 in data set [19] and in data set [20] was more than 10000 nM each time.

Regarding `Cc1cc(NC(=O)c2ccco2)ccc1Br`, the fold change (FC) in data set [21] was 4.3. For the same compound, the EC50 in data set [19] was more than 5000 nM.

Consider `O=C(Nc1ccc(Cl)c(Cl)c1)c1ccsc1`, for which the EC50 in [19] is more than 10000 nM.

As for `O=C(Nc1ccc(Cl)c(Cl)c1)c1ccno1`, in data set [19], the EC50 was more than 10000 nM.

The values are drawn from ChEMBL document CHEMBL1158444 (J Med Chem, 2009).
